High-throughput results as filed in PubChem.
Shown are actives, neighbours in structure and some others; about 3% of the full set was active somewhere.
Cl transport mod – modulates chloride dependent transport by human KCC2 | KCC2 cells, thallium flux FluoZin-2 fluorescence | actives 2.2% (n = 190,000) | AID 1456 | B-score of Tl+ flux slope (higher = more flux/activation; lower = inhibition) at 10 µM | Q9H2X9;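 active means thallium flux slope and its plate-corrected score both differing from the plate sample mean at a set confidence after two filtering rounds, in either direction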;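 further: slope of fluorescence scaled to starting intensity during 10 to 20 s after thallium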
Target sequence (Q9H2X9 whole entry, looked up): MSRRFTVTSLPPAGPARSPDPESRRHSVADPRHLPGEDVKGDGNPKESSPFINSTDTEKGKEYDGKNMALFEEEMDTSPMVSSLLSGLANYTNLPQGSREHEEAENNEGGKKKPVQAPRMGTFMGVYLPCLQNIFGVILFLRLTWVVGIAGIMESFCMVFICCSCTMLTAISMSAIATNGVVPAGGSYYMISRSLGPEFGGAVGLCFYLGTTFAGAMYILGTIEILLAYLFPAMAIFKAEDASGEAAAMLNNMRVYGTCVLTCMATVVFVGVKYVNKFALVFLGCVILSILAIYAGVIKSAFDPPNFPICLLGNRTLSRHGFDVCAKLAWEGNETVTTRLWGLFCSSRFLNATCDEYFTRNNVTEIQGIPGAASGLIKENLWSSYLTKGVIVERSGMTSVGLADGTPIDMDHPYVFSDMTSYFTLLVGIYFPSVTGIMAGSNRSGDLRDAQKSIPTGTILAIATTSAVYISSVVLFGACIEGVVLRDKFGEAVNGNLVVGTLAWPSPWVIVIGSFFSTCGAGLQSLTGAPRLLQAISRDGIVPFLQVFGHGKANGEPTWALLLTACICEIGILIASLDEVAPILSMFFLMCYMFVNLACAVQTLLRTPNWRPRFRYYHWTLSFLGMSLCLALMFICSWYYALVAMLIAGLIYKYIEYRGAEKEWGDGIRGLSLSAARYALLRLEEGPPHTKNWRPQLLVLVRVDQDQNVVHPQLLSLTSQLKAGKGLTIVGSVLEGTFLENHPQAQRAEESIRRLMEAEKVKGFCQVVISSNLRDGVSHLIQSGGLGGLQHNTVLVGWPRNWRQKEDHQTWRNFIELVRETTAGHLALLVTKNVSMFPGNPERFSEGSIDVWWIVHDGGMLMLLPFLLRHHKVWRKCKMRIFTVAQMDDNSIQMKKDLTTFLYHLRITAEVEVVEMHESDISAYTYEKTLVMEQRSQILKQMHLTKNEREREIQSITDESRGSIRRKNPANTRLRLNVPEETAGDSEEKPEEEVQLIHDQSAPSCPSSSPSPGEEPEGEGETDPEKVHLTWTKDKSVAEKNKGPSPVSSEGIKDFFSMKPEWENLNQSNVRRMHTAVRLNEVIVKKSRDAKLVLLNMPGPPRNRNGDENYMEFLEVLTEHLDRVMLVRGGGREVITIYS
ROMK primary – modulates human ROMK potassium channel activity. P48048. Tet-inducible ROMK, thallium flux fluorescence; actives lie on both sides. B-score at 10 µM. actives 2% (n = 130,000). AID 1918;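 active means signal ratio slope over the read window, or its plate-corrected B-score, at least 3 SD from the plate mean, either direction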;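 further: B-score of the F/F0 ratio slope over 7 to 12 s after thallium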
PKD1 inh – PKD1 (human) kinase inhibition; actives 0.056% (n = 200,000); PKD1 kinase fluorescence polarization assay; inhibition, % (test concentration not listed); AID 797; in the data active means inhibition above about 50%
Rad51 HR inh – Rad51 (human) homologous recombination inhibition; Q06609; hRad51 DNA strand exchange, fluorescence dequenching; inhibition, % at 10 µM; actives 0.085% (n = 200,000);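 active means inhibition above 40% at the single screening dose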;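 further: 0% = DMSO control wells and 100% = blanks with heterologous ssDNA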
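Material: hRad51 filaments on single-stranded DNA; Reagent: Donor/quencher-labelled 47-bp dsDNA substrate; Compound: 10 µM final, single point; Schedule: 37 °C 15-min filament assembly, 30-min compound preincubation, 15-min exchange; Technique: FRET fluorescence, excitation 485 nm, emission 520 nm; Benchmarks: control wells and blank wells on each plate.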
ROMK retest – human ROMK channel modulation, retest confirmation. shares compounds with ROMK primary. ROMK thallium flux, fluorescence ratio; stronger effect = lower value. normalized thallium flux (F/F0 slope) at 10 µM. actives 54% (n = 3,000);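 active means Flux at 10 µM at least 3 SD below or above vehicle control mean in one or both replicates; inconclusive means no clear call, values can overlap the other calls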
The depositor's hits bear a star; i = inactive; ? = inconclusive; . = no result given.

SMILES	Cl transport mod	ROMK primary	PKD1 inh	Rad51 HR inh	ROMK retest
Cc1ccc(-n2c(-c3ccncc3)n[nH]c2=S)c(C)c1	-0.035	1.32	2.1	.	.
CCC1=C[C@H]2CN(C1)Cc1c([nH]c3ccccc13)[C@@](C(=O)OC)(c1cc3c(cc1OC)N(C)[C@H]1[C@@](O)(C(=O)OC)[C@H](OC(C)=O)[C@]4(CC)C=CCN5CC[C@]31[C@@H]54)C2	.	.	.	5.6	.
c1ccc2c(-c3[nH]ncc3CNCCCn3ncc4ccccc43)cccc2c1	0.119	-1.79*	0.5	28.3	?
COc1cccc2sc(NN)nc12	0.794	0.258	-6.8	3.2	.
N=c1n(Cc2ccc(Cl)cc2)c2ccccc2n1CC(O)COc1ccccc1 (stereo not given)	-0.1	-4.16*	9.0	-5.4	0.0539*
Cc1cc2nnc(SCC(=O)Nc3cccc(S(=O)(=O)N4CCOCC4)c3)n2c2ccccc12	-3.01	.	-5.5	-9.9	0.0821
Cn1c(=S)ccc2ccccc21	-0.214	0.398	1.4	-2.0	.
Cc1ccc(NC(=O)c2ccccc2O)cc1	-1.71	.	-0.4	-8.8	0.0651*
COc1ccc(C2OC(=O)Cc3cc(OC)c(OC)cc32)cc1 (stereo not given)	-0.994	-2.54*	0.8	-13.4	0.0858
Cc1cc(C)n(-c2nc3c(c(=O)[nH]c(=O)n3C)n2Cc2ccccc2)n1	-2.99	.	0.3	2.0	.
CS/C(Nc1cc(Cl)ccc1Cl)=C(/C#N)C(=O)c1ccco1	.	.	.	6.8	0.0515*
CCn1c(O)c(N=NC(=O)c2ccc(CSc3nncn3C)cc2)c2ccccc21	-0.599	-3.43*	-6.3	9.6	0.0717
CC1(C)CC(=O)C2=C(C1)OC(N)=C(C#N)C2CCc1ccccc1 (stereo not given)	0.0191	-5.07*	5.9	1.4	0.0718
Cc1ccc(C(=O)CC(Nc2ccc(F)cc2)c2ccccc2)cc1 (stereo not given)	-0.0993	.	-7.6	-7.3	.
CCOc1ccc(-c2nc[nH]c2[N+](=O)[O-])cc1	-0.00971	-0.00455	-2.0	1.3	.
COc1ccccc1C1(CCNC(C)c2cccs2)CCOC(C(C)C)C1 (stereo not given)	-1.23	.	.	9.7	0.0412*
C/C(=N\NC(=O)c1ccccc1F)c1ccc2c(c1)Nc1ccccc1S2	-0.831	.	5.7	-17.9	0.0704
CCOC(=O)C(C)Sc1cc(CS(=O)(=O)c2ccccc2)nc(-c2ccccc2)n1 (stereo not given)	-0.474	.	-3.8	3.7	.
COc1ccc(CCNC(=O)C2CCN(Cc3nc(-c4cccc(Cl)c4)oc3C)CC2)cc1OC	0.0448	.	-6.8	.	.
CC(=O)/C=C1/C(=O)Nc2ccccc21	-0.202	-3.79*	11.2	18.8	0.0343*
Cc1ccc(C(=O)NC(=S)NCC2CCCO2)cc1[N+](=O)[O-] (stereo not given)	2.07	0.349	1.3	-29.6	.
Cc1ccc(CSCCNC(=O)c2ccc(Cl)c(S(=O)(=O)N3CCOCC3)c2)cc1	-2.3	-3.96*	-6.5	8.1	0.0741
O=C(Oc1c(CN2CCOCC2)cc(Cl)c2cccnc12)c1cccs1	-0.389	2.14	2.9	-1.8	.
O=C1CSC(c2ccccc2Cl)N1 (stereo not given)	0.536	3.45*	8.5	-12.7	0.0888
COc1ccc(-n2nnc3c(=O)n(CC(=O)Nc4cc(C)on4)cnc32)cc1OC	0.129	0.137	-2.7	-3.5	.
SMILES	Cl transport mod	ROMK primary	PKD1 inh	Rad51 HR inh	ROMK retest
COc1cccc(/C=C2\SC(=S)N(N3C(=O)CCCC3=O)C2=O)c1	0.922	-2.68*	-4.9	-3.2	0.0489*
COc1cc(-c2ccc(NC(=O)NC3CC3)c(OC)c2)ccc1NC(=O)NC1CC1	0.264	.	.	13.5	.
CCOc1cc(CNCCCN2CCOCC2)cc(Br)c1OCc1ccccc1Cl	0.246	-1.62*	0.2	-15.1	?
COc1ccc2c(c1)[nH]c1c(N3CCSCC3)ncnc12	-2.83	.	.	-18.4	?
Cc1nc([N+](=O)[O-])c(Sc2nc3ccccc3n2C)n1Cc1ccccc1	-3.03	-2.97*	-4.0	-2.6	0.0557*
Cc1cc(N)n(-c2ccc(S(=O)(=O)c3ccc(C(C)C)cc3)cc2)n1	-0.64	-1.98	-1.4	6.6	.
Cc1cc(C)nc(SCC(=O)N/N=C/c2cc(C)n(-c3ccccc3C)c2C)n1	-1.31	6.64*	-1.6	-37.6	0.117*
Cc1ccc(-c2csc(NC(=O)CCNC(=O)c3ccco3)n2)cc1	-2.24	0.482	4.7	6.5	.
COc1ccc2[nH]c3c(N4CC(C)OC(C)C4)ncnc3c2c1 (stereo not given)	.	-1.07	1.8	2.4	.
COc1ccc(/C=N/NC(=O)c2cccnc2)cc1COc1ccc([N+](=O)[O-])cc1	-1.5	4.74*	.	15.9	0.0914
O=C(Nc1ccccc1C(=O)Nc1nnc(C(F)(F)F)s1)c1ccccc1Cl	0.746	.	.	19.4	0.0612*
COC(=O)c1cc(C)ccc1OCc1ccc([N+](=O)[O-])cc1	0.549	-12.9*	.	-18.7	?
COc1ccc(/C=N/NC(=O)c2cccnc2)cc1COc1ccc(NC(C)=O)cc1	-0.53	3.87*	.	11.8	?
NC(=O)C1CCN(CC(=O)Nc2ccccc2Sc2ccccc2)CC1	1.77	.	13.3	2.6	0.0678*
CC(C)(C)NC(=O)[C@@H]1CN(Cc2cccnc2)CCN1C[C@@H](O)C[C@@H](Cc1ccccc1)C(=O)N[C@H]1c2ccccc2C[C@H]1O	.	.	.	-2.0	.
c1ccc(CC2CCN(C3=Nc4cccc5cccc3c45)CC2)cc1	-0.916	-4.39*	-6.0	.	0.0621*
CC(=O)n1cc([C@H]2C=C(C(=O)NCc3ccccc3)O[C@@H](OCCCCO)C2)c2ccccc21	-1.51	.	7.2	-0.5	.
Cc1ccc(OCC(O)Cn2c(=N)n(Cc3ccccc3)c3ccccc32)cc1 (stereo not given)	.	-4.58*	8.2	-10.1	0.0519*
CC1=CC(C)(C)NC(=S)N1c1cccc2cc(S(=O)(=O)O)ccc12	0.95	.	.	-10.6	.
CCOC(=O)N1CCN(C(=O)CSCc2ccccc2Cl)CC1	0.503	-1.7	-6.3	27.7	.
O=[N+]([O-])c1ccccc1/C=N/n1c(-c2cccnc2)n[nH]c1=S	-1.04	.	-1.9	-4.1	.
Nc1nc(Nc2ccccc2)sc1C(=O)c1ccccc1	-1.18	.	.	19.8	?
COc1cc(Cl)c(C)cc1NC(=O)c1cc(S(=O)(=O)N(C)C)ccc1N1CCCC1	0.277	.	-7.9	-10.2	.
C=C1CCN([C@@H](CC(C)C)C(=O)Nc2nc3ccc(Cl)cc3s2)S(=O)(=O)c2ccccc21	.	.	.	-4.2	.
CC(C)N(Cc1cn[nH]c1-c1ccc(-c2ccccc2)cc1)Cc1nccn1C	-0.0209	-0.0192	-7.4	11.3	.
SMILES	Cl transport mod	ROMK primary	PKD1 inh	Rad51 HR inh	ROMK retest
N#Cc1c(-c2ccncc2)c2c([nH]c1=S)CCCC2	-1.05	.	8.2	-0.6	.
CC1CN(C2=Nc3cccc4cccc2c34)CC(C)O1 (stereo not given)	-1.61	-1.85*	1.8	-9.8	0.0628*
CCOc1cc(/C=C(\C#N)C(N)=O)ccc1OS(=O)(=O)c1ccccc1	-0.485	-4.95*	-1.8	-1.1	0.0329*
O=C(Cn1cncn1)NCc1cc(F)ccc1F	-0.465	0.921	-2.6	.	.
COc1ccc(OC)c(C2NC(=S)NC3=C2N2CCC3CC2)c1 (stereo not given)	-0.851	2.95*	3.6	.	0.0744
COc1cccc(N2CCN(c3ncnc4c3[nH]c3ccccc34)CC2C)c1 (stereo not given)	-1.56	-2.76	-3.7	-2.4	0.059*
CCSc1nc2ccccc2c(=O)n1CCc1ccc(OC)c(OC)c1	.	.	.	13.0	0.0819
